Results on 3 compounds are retold here after ChEMBL document CHEMBL4011636, “Utilization of an Active Site Mutant Receptor for the Identification of Potent and Selective Atypical 5-HT2C Receptor Agonists” (J Med Chem, 2017).

pEC50: −log10 of the molar value.

Data set [1] can be described thus: Permeability across apical to basolateral side in human Caco2 cells. The format is ADME, cell-based. To be noted: Caco-2, read-out: permeability.
A short description of data set [2]: Protein binding in rat plasma. The format is ADME, cell-free. To be noted: read-out: PPB (converted).
Data set [3] is described as follows: Half life in human microsomes. The format is ADME, Microsome.
The nature of data set [4]: Permeability of compound at pH 7.4 by PAMPA. The format is physicochemical. To be noted: read-out: permeability.
Data set [5] is described as follows: Plasma concentration in Sprague-Dawley rat at 30 mg/kg, po measured at 2 hrs post dose by LC/MS-MS analysis. The format is ADME, organism-based. In outline: (§1)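 Male rats given 30 mg/kg orally in 0.15% docusate sodium/2% PVP-K/97.85% water. Plasma and brain were sampled at a single time point after dosing. Brain was diluted 1:2 (vol/weight) with water before homogenization (dilution factor 3). Concentrations were measured by LC/MS−MS after acetonitrile protein precipitation. Values are the average of three animals; B/P is the brain to plasma ratio.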

For data set [6], the target named is 5-hydroxytryptamine receptor 2B (Homo sapiens, UniProt P41595). Put plainly: Agonist activity at recombinant human 5-HT2B receptor expressed in HEK293E cells assessed as induction of intracellular Ca2+ levels after 90 secs by Fluo-4-dye based FLIPR assay. The format is cell-based, HEK293. In outline: (§2)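 HEK293E cells stably expressing human receptor (VNV isoform for 5-HT2C; ~400−795 fmol/mg protein), grown in DMEM with 10% dialyzed FBS and G418. Cells plated at 20 000/well in serum-free DMEM overnight at 37 °C, then loaded 1 h at room temperature with 5 μM Fluo-4 in HBSS/25 mM HEPES. Eleven compound concentrations added on FLIPR, Ca2+ signal read for 90 s. EC50 from a four-parameter logistic fit, at least triplicate.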

Data set [7] can be described thus: Half life in rat microsomes. The format is ADME, Microsome.
A short description of data set [8]: Metabolic stability in rat liver microsomes assessed as parent compound remaining at […] after 10 mins. The format is ADME, microsome. The conditions noted are these: read-out: Stability.
The target of data set [9] is T1, 5-hydroxytryptamine receptor 2C (Homo sapiens, UniProt P28335).
T1 sequence (P28335 whole entry): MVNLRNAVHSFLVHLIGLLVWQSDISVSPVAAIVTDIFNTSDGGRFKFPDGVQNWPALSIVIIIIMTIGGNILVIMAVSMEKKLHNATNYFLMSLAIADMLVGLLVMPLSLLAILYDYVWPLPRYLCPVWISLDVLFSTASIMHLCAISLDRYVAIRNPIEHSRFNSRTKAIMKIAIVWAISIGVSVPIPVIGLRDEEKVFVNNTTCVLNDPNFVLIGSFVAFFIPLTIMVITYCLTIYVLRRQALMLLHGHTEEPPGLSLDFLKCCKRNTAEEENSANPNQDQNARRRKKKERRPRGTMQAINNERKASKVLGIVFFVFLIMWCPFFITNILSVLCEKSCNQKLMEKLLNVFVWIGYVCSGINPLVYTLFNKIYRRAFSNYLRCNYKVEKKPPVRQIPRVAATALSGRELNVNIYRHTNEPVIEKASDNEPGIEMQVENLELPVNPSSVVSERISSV
Description: Agonist activity at recombinant human 5-HT2C receptor expressed in HEK293E cells assessed as induction of intracellular Ca2+ levels after 90 secs by Fluo-4-dye based FLIPR assay. The format is functional, cell-based, HEK293. In outline:
as §2

A short description of data set [10]: Drug uptake in Sprague-Dawley rat brain at 30 mg/kg, po measured at 2 hrs post dose by LC/MS-MS analysis. The conditions noted are these: read-out: Drug uptake. The format is ADME, organism-based. The gist of the method: as §1
Data set [11] is described as follows: Permeability of compound at pH 5.5 by PAMPA. The format is physicochemical. The conditions noted are these: read-out: permeability.
In data set [12] the target is T2, 5-hydroxytryptamine receptor 2C (Homo sapiens) (UniProt P28335).
T2 sequence (whole entry): T1 sequence (P28335 whole entry)
Description: Intrinsic activity at recombinant human 5-HT2C receptor expressed in HEK293E cells assessed as induction of intracellular Ca2+ levels after 90 secs by Fluo-4-dye based FLIPR assay relative to serotonin. The format is functional, cell-based. To be noted: HEK293. In outline: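 FLIPR Fluo-4 Ca2+ assay in HEK293E cells stably expressing the human receptor (VNV isoform for 5-HT2C), eleven-point concentration series, 90 s read. Response normalized to 3 μM serotonin on the same plate (defined as IA = 1). Intrinsic activity taken from a four-parameter logistic fit.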

The target in data set [13] is 5-hydroxytryptamine receptor 2A (Homo sapiens, UniProt P28223). Description: Agonist activity at recombinant human 5-HT2A receptor expressed in HEK293E cells assessed as induction of intracellular Ca2+ levels after 90 secs by Fluo-4-dye based FLIPR assay. The format is cell-based, HEK293. In outline:
as §2

Data set [14] is described as follows: Ratio of drug uptake in Sprague-Dawley rat brain to plasma at 30 mg/kg, po measured at 2 hrs post dose by LC/MS-MS analysis. The format is ADME, organism-based. To be noted: read-out: BPR. In outline: as §1
The nature of data set [15]: Metabolic stability in human liver microsomes assessed as parent compound remaining at […] after 10 mins. To be noted: read-out: Stability. The format is ADME, microsome.
Data set [16] in a line: Protein binding in human plasma. The format is ADME, cell-free. The conditions noted are these: read-out: PPB (converted).
Data set [17] in a line: Efflux ratio of permeability across basolateral to apical side in human Caco2 cells. The format is ADME, cell-based. To be noted: Caco-2.
A short description of data set [18]: Permeability across basolateral to apical side in human Caco2 cells. The format is ADME, cell-based. To be noted: Caco-2, read-out: permeability.
Data set [19] is described as follows: Ratio of drug uptake in Sprague-Dawley rat brain to plasma at 30 mg/kg, po measured at 1 hr post dose by LC/MS-MS analysis. The conditions noted are these: read-out: BPR. The format is ADME, organism-based. In outline:
as §1

Data set [20] is described as follows: Drug uptake in Sprague-Dawley rat brain at 30 mg/kg, po measured at 1 hr post dose by LC/MS-MS analysis. The format is ADME, organism-based. The conditions noted are these: read-out: Drug uptake. The gist of the method:
as §1

Data set [21] can be described thus: Plasma concentration in Sprague-Dawley rat at 30 mg/kg, po measured at 1 hr post dose by LC/MS-MS analysis. The format is ADME, organism-based. The gist of the method:
as §1

The subject of a further data set is Rattus norvegicus. Description: Antiobesity activity in ad libitum feeding Sprague-Dawley rat model assessed as reduction in food intake at 10 mg/kg, po administered at 60 mins prior to the onset of the dark cycle followed by incubation for first 8 hrs in light cycle and 12 hrs in dark cycle. The format is functional. On the set-up: scale not given: the % may be the effect or the level left. The gist of the method:
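Male Sprague Dawley rats (~225 g; n = 6), trained in operant chambers, dosed orally with compound or vehicle (14% PPG, 1% Tween, 85% water) 60 min before dark onset. Food intake was monitored in individual boxes for 20 h (12 h dark plus first 8 h light). Percent reduction was computed from drug-treated versus vehicle-treated total intake.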

5-hydroxytryptamine receptor 2A, sequence (P28223 whole entry): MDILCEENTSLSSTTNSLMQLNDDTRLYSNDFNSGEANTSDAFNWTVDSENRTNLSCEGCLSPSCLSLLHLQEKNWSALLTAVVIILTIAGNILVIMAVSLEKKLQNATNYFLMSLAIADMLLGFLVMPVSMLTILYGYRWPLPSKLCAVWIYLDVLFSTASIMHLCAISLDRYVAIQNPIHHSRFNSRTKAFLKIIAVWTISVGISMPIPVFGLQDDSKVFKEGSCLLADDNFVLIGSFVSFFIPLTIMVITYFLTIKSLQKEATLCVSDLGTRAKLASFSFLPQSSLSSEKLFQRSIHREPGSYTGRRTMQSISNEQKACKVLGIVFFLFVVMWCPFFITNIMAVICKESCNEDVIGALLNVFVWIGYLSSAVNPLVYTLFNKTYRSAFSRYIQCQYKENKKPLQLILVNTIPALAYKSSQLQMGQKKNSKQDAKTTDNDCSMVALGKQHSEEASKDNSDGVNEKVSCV
5-hydroxytryptamine receptor 2B, sequence (P41595 whole entry, canonical isoform): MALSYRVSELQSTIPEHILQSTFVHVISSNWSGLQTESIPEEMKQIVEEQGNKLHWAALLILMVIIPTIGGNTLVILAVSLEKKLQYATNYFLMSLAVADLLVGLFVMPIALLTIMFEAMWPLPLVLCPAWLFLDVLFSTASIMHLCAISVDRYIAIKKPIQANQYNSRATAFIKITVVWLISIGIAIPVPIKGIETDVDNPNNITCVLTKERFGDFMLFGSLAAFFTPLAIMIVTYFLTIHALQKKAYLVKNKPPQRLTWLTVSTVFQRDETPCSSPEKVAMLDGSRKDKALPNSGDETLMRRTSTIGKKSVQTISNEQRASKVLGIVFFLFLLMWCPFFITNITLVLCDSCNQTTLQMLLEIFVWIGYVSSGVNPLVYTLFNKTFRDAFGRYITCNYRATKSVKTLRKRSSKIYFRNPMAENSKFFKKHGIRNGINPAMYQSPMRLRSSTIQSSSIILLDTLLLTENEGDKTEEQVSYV

In the case of `Cn1nc(-c2cccc3ccccc23)cc1C(=O)N1CCC(CO)CC1`, the Papp A→B in [1] worked out at 32.3 ×10⁻⁶ cm/s. The results for the fraction unbound in data set [2] and in data set [16] were 0.076 and 0.023, respectively. For the same compound, the half-life in data set [3] came out at 36 min; in [7], 8 min. For the same compound, the values for the Papp in [4] and in [11] were 61.3 ×10⁻⁶ cm/s and 58.8 ×10⁻⁶ cm/s, respectively. The concentration at 2 h stood at 2480 nM in data set [5] and 721 nM in data set [10]. In addition, the pEC50 is below 5.00 in data set [6], 8.22 in data set [9] and 7.12 in [13]. For the same compound, the remaining at 10 min in [8] came out at 37%; in [15], 92%. In data set [12], the Intrinsic activity turned out to be 1. The Kp at 2 h in data set [14] was found to be 0.3. For the same compound, the efflux ratio in [17] was 0.5. In addition, in [18], the Papp B→A is 16.8 ×10⁻⁶ cm/s.
For the compound `Cc1[nH]c(-c2cccc3ccccc23)cc1C(=O)N1CCC(CO)CC1`, in data set [19], the Kp at 1 h came out at 0.2. The Papp A→B in data set [1] was 17.2 ×10⁻⁶ cm/s. Further, the fraction unbound is 0.075 in [2] and 0.017 in [16]. Moreover, the figures for the half-life in data set [3] and in data set [7] were 41 min and 11 min, respectively. For the same compound, the Papp amounted to 49.2 ×10⁻⁶ cm/s in data set [4] and 62.4 ×10⁻⁶ cm/s in data set [11]. Further, the pEC50 in data set [6] is below 5.00; in data set [9], 7.92; in [13] it was below 5.00. The remaining at 10 min in [8] stood at 44%; in [15], 76%. The Intrinsic activity in data set [12] was 0.9. Besides, the concentration at 1 h in data set [20] worked out at 202 nM; in data set [21], 1140 nM. Besides, the efflux ratio in data set [17] is 1.3. In addition, the Papp B→A in [18] is 21.9 ×10⁻⁶ cm/s.
Turning to `Cc1cc2c(cc1C(F)(F)F)N(C(=O)Nc1ccc(Oc3cccnc3C)nc1)CC2` [SB-243213], in the data set with Rattus norvegicus, the Activity was 15%.
